A short description of series [1]: Inhibition of UV light-induced MMP-1 protein expression in HDF at 0.5 mM after 72 hrs UV light irradiation by ELISA. The class given is functional. The note with it: Homo sapiens. An outline of the steps:
(§1)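 HDFs washed twice with PBS, then exposed to UVA at 6.3 J/cm2. MMP-1 protein in culture medium measured by ELISA 72 h after irradiation: anti-MMP-1 monoclonal 60 min at 37 °C, alkaline phosphatase-conjugated anti-mouse IgG 30 min, OD405. IC50 taken as the dose that lowers UV-induced MMP-1 by 50%; triplicate, mean ± SD.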

Series [2] in a line: Solubility of the compound in water. In kind it is physicochemical.
The target of series [3] is T1, Tyrosinase (Agaricus bisporus) (UniProt O42713).
T1 sequence (whole entry): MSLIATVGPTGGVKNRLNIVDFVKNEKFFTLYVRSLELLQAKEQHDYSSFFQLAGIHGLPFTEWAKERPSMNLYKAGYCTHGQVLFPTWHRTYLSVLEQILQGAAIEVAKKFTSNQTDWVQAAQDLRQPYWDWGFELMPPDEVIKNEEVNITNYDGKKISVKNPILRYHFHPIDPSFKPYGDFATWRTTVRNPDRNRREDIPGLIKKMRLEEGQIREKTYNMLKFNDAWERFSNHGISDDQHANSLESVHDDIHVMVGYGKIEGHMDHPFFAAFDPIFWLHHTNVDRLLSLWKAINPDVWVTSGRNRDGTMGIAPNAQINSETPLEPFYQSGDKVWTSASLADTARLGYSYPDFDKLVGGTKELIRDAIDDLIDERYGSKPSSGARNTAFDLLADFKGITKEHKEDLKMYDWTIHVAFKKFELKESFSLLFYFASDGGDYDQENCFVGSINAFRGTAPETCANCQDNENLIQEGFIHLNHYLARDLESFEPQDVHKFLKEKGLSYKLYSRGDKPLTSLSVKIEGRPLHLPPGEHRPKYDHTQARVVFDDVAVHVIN
As to the kind of experiment: Inhibition of mushroom tyrosinase using L-DOPA as substrate at 2.5 mM preincubated for 10 to 15 mins prior to substrate addition by spectrophotometry. An outline of the steps: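 Mushroom tyrosinase (625 U/mL solution) pre-incubated with sample in phosphate-buffered saline for 10–15 min at 25 °C. Reaction started with 0.03% L-DOPA, and dopachrome formation read at 475 nm. Result given as percent inhibition; triplicate, mean ± SD.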

For series [4], the target named is T2, Tyrosinase (Mus musculus) (UniProt P11344).
T2 sequence (whole entry): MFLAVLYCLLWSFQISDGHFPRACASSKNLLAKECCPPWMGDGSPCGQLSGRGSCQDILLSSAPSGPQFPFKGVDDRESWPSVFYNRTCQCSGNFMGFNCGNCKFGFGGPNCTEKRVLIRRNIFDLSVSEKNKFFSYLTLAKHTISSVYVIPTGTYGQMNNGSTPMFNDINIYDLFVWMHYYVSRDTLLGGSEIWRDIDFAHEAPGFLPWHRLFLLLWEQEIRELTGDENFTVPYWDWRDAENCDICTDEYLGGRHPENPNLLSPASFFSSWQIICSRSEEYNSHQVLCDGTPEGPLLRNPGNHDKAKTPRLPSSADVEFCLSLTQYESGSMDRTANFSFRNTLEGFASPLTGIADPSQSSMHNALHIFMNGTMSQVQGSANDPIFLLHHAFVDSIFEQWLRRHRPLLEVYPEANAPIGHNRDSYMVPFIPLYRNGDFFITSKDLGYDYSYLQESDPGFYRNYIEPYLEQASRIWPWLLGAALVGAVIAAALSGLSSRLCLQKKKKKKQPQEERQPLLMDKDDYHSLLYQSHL
Briefly: Inhibition of tyrosinase in mouse B16F10 cells assessed as inhibition of melanin synthesis at 0.25 mM after 72 hrs by spectrophotometry relative to control. In kind it is cell-based. The following applies: B16-F10. The method in brief:
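B16F10 cells grown with α-MSH were treated with samples for 72 h, then counted, washed and pelleted. Pellets solubilized in 1 N NaOH plus phosphate buffer pH 6.8 containing 1% Triton X-100 and 2 mM PMSF. Melanin read at 405 nm against a synthetic melanin standard curve and expressed as percent of control; triplicate, mean ± SD.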

Series [5] can be described thus: Cytotoxicity against mouse B16F10 cells assessed as cell viability after 48 hrs by MTT assay. The class given is cell-based, B16-F10. The note with it: read-out: MNCC. An outline of the steps:
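B16F10 mouse melanoma cells grown in DMEM with 10% FBS, 1% penicillin-streptomycin and […] at 37 °C under 5% CO2. Exposed to samples 48 h at 37 °C, then MTT added for 3 h with A570 read-out. Reported value is the highest tested dose that caused no loss of viability.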

Series [6] can be described thus: Inhibition of UV light-induced MMP-1 protein expression in HDF after 72 hrs UV light irradiation by ELISA. The note with it: for inhibition: Homo sapiens. The class given is functional, Homo sapiens. An outline of the steps:
as §1

A short description of series [7]: Induction of HDF proliferation at 0.5 mM after 48 hrs by MTT assay relative to control. The class given is functional, Homo sapiens. An outline of the steps:
(§2)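 Human dermal fibroblasts grown in DMEM with 10% FBS and 1% penicillin-streptomycin at 37 °C under 5% CO2. Treated 48 h at 0.5, 2.5 and 5 mM. MTT ([…]) added for 3 h at 37 °C, then absorbance read at 570 nm. Result expressed as percent viable cells versus untreated control; triplicate, mean ± SD.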

The test system of series [8] is HDF. As to the kind of experiment: Induction of collagen synthesis in HDF at 0.5 mM after 24 hrs by EIA. In kind it is functional. The note with it: Homo sapiens. An outline of the steps: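 HDFs seeded at 5 × 10^4 cells and grown 24 h in DMEM with 10% FBS. Medium then switched to serum-free medium containing sample (0.5 mM) for 24 h. Type I procollagen in the supernatant measured by enzyme immunoassay kit; triplicate, mean ± SD.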

Series [9] in a line: Cytotoxicity against HDF at 0.5 to 5 mM after 48 hrs by MTT assay. The note with it: human, 5000 µM. The method in brief: as §2
Series [10] deals with HDF. As to the kind of experiment: Induction of HDF proliferation at 0.1 mM after 48 hrs by MTT assay relative to control. The class given is functional. The following applies: Homo sapiens.
Series [11] can be described thus: Induction of HDF proliferation at 5 mM after 48 hrs by MTT assay relative to control. In kind it is functional, Homo sapiens. The method in brief: as §2

Active and inactive are the calls of the source. No cut-off for these calls is given here. Peptide text beside a SMILES is read from it. Some results are limits rather than exact numbers.

In the case of `C[C@@H](O)[C@H](NC(=O)[C@H](CCCCN)NC(=O)CCCC[C@@H]1CCSS1)C(=O)N[C@H](C(=O)N[C@@H](CCCCN)C(=O)N[C@@H](CO)C(=O)O)[C@@H](C)O` (HELM PEPTIDE1{[O=C(CCCC[C@@H]1CCSS1)[*:2]].K.T.T.K.S}$$$$V2.0), the inhibition is 49.5% in series [1], 60.2% in series [3], 46.1% in series [4] and “Dose-dependent effect” in [6]. Moreover, in series [2], the solubility is > 100 mg/mL. Also, the MNTC at 48 h in [5] was found to be 1 mM. Moreover, in [6], the IC50 came out at 500 µM. Moreover, in series [7], the Activity amounted to 24.5%. Besides, in series [8], the result was Active.

Turning to `O=C(O)CCCCC1CCSS1` (stereo not drawn) [LIPOIC ACID, ALPHA], the inhibition entry in [3] was “Active”. In series [5], the MNTC at 48 h was determined as 0.1 mM. Besides, the Activity entry in [9] was “Toxic”. The outcome in series [10] was inactive.

On to H-KTTKS-OH, for which the inhibition result in series [3] was “Active”. Moreover, the Activity in series [11] came out at 13.4%. The inhibition is 7.5% in [4] and “Dose-dependent effect” in series [6]. Further, the MNTC at 48 h in [5] is 5 mM. For the same compound, the result in [8] was Active.
